# Compounds with a hit are over-represented: about 1.5% of the library has one in this group of screens.
# Apaf-1 inh: inhibitors of human Apaf-1 apoptosome, primary screen, biochemical, DEVD-Rh110 fluorescence, uHTS. Apoptotic protease-activating factor 1 (Homo sapiens), O14727. reconstituted apoptosome caspase-3 activity. inhibition, % at 20 µM. 0.71% of 330,000 active. AID 489030, 2010; active = inhibition of at least 40% at 20 µM;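 also: plate controls were DMSO wells for no effect and DEVD-CHO caspase inhibitor wells for full effect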
#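 Material: biochemical Apaf-1 apoptosome reconstitution. Medium: Hepes buffer, pH 7.5. Also added: cytochrome c activation, bis-DEVD rhodamine 110 substrate. Timing: 30 min compound preincubation, 50 min activation, room temperature. Measured by: rhodamine 110 fluorescence at Ex 480/Em 540 nm.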
# UCH37 DUB inh: inhibitors of human UCH37 deubiquitinase, primary screen, biochemical, Ub-AMC cleavage, fluorescence. purified proteasome/UCH37. inhibition, % (no concentration beside the values). 0.33% of 330,000 active. AID 588478, 2011;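 active = mean inhibition over replicate wells above about 20%, limit read from the data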;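 also: 0% = compound-free wells with enzyme and 100% = wells lacking proteasome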
# Target sequence (Q9Y5K5 whole entry, looked up): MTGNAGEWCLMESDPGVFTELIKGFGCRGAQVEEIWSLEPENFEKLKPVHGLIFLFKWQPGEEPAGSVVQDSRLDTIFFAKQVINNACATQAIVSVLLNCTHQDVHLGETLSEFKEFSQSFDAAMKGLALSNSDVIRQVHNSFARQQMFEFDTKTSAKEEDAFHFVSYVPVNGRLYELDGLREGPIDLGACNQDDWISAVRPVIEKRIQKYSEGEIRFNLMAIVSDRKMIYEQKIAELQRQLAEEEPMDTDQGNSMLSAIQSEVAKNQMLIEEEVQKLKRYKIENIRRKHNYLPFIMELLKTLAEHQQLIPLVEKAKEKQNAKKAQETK
#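 system = Proteasome-associated human UCH37 deubiquitinase | amount = 0.15 nM proteasome as dispensed | medium = pH 7.4 Tris-HCl (50 mM) with ovalbumin, ATP-MgCl2, DTT | incubation = 30 min preincubation with enzyme, 25 min cleavage at room temperature | detection = AMC fluorescence 355/460 nm | read-out basis = percent inhibition | controls = no-proteasome and no-compound wells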
# UBC13 inh: UBC13 polyubiquitin chain formation inhibitors, primary screen, biochemical, TR-FRET, uHTS | Ubiquitin-conjugating enzyme E2 N (Homo sapiens), P61088 | inhibition, % at 20 µM | 0.47% of 330,000 active | AID 485273, 2010; in the data active = inhibition above about 45%, passing the limit was not always enough
# Target sequence (P61088 whole entry, looked up): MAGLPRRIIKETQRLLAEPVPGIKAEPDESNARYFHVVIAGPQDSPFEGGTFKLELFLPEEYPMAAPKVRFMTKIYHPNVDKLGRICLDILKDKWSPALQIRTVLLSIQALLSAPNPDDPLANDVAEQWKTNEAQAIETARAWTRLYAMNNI
# PREPL inhibitor: PREPL enzyme inhibitors, primary screen, biochemical, fluorescence polarization. 0.68% of 320,000 active. recombinant PREPL, fluorescence polarization activity-based probe. inhibition, % at 5.96 µM; in the data active = inhibition above about 43%;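 also: 0% = enzyme with DMSO and 100% = wells lacking enzyme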
# Active calls of the source: *; i = inactive; . = not tested or not shown.
SMILES,Apaf-1 inh,UCH37 DUB inh,UBC13 inh,PREPL inhibitor
COc1ccc(C(=O)Oc2cccc(/C=N/NC(N)=S)c2)cc1,0.4,.,3.8,45.2*
CCc1cc(C(=O)O)c(NC(=O)/C=C/c2ccc(OC)c(OC)c2)s1,3.1,24.3*,-12.3,9.3
CC1=NN(c2ccc(Br)cc2)C(=O)/C1=C/c1ccc(-c2ccccc2C(=O)O)o1,77.6*,8.5,-35.1,1.2
CN(C)CCN(C(=O)c1ccc2c(c1)OCCO2)c1nc2cc3c(cc2s1)OCO3,4.4,2.7,-4.9,-1.6
O=C(NN=Cc1ccc(Br)s1)c1ccc([N+](=O)[O-])cc1,.,5.7,.,.
CC(C)C[C@H](NC(=O)c1[nH]cnc1C(=O)Nc1ccccc1)C(=O)OC(C)(C)C,27.0,28.2*,-9.1,14.8
CCOc1ccc(N=Nc2c(=O)[nH]n3c(C)cc(C)nc23)cc1,9.6,24.6*,-297.7,-3.9
COc1ccc(C=NN2CCOCC2)cc1Cn1nc(C)c([N+](=O)[O-])c1C,.,3.7,.,.
CCCCCc1cc(=O)oc2c(C(CCN3CCCC(C)C3)c3ccc4c(c3)OCO4)c(OC)cc(OC)c12 (stereo not drawn),65.6*,.,-8.2,4.6
CC(C)c1ccc(-n2nc3ccc(N)cc3n2)cc1,63.1*,5.5,12.1,3.7
Oc1ccc2ccccc2c1/C=N/c1nccs1,12.0,.,-7.9,-0.6
O=C(CC1S/C(=N/N=C/C=C/c2ccccc2)NC1=O)Nc1ccc(C(=O)O)cc1 (stereo not drawn),10.6,20.4*,-14.9,11.0
COc1cc(C=NNC(=O)c2sc(N)nc2C)cc(OC)c1OC,.,8.7,.,.
Cc1csc(NN=Cc2ccccn2)n1,.,7.4,.,.
CC(=NNC(=O)Cc1ccc(Cl)cc1)c1cccnc1,.,-0.1,.,.
O=C(NN=Cc1ccc(-c2ccc([N+](=O)[O-])cc2)o1)C(O)c1ccccc1 (stereo not drawn),.,7.8,.,.
CCN(CC(=O)Nc1ccccc1OC)C(=O)CN1C(=O)NC(C)(c2ccc(C)cc2)C1=O (stereo not drawn),1.4,2.0,6.8,8.1
C=CCN1C(=O)/C(=C/c2ccc(OC(C)=O)c(OCC)c2[N+](=O)[O-])SC1=S,.,41.6*,.,.
CCOc1ccc(NC(=O)CN(C)C(=O)c2ccccc2OCc2c(C)noc2C)cc1OCC,57.3*,-1.7,23.6,-4.9
COc1cccc(C=NNC(=O)c2ccc(OCc3cccc(Br)c3)cc2)c1,.,-1.3,.,.
CC(=O)NN=C(C)c1ccc(Br)cc1Br,.,2.8,.,.
COc1ccc(CCNC(=O)CSc2ncc(C(=O)Nc3ccccc3)c(=O)n2C)cc1,6.1,5.3,35.8,-3.2
C#Cc1ccc([C@@H]2C=C(C(=O)N3CCOCC3)O[C@H](OCC)[C@H]2CCCO)cc1,4.4,26.9*,-8.5,10.8
O=C(CSc1ccsc1[N+](=O)[O-])N1CCN(c2ccc(Cl)cc2)CC1,5.8,-19.0,-5.3,43.6*
COc1cc2c(cc1OC)C(c1ccc(-c3ccc(Cl)c(Cl)c3)o1)=NCC2,41.5*,-2.5,5.2,8.6
SMILES,Apaf-1 inh,UCH37 DUB inh,UBC13 inh,PREPL inhibitor
CCN(CC)C(=O)C1=C(C)NC(=S)NC1c1cccs1 (stereo not drawn),-9.0,26.9*,5.8,0.5
CCC1=NNc2cccc3c(OC)ccc1c23,52.1*,-6.7,-63.6,36.4
CN(N=Cc1cccs1)c1cc(=O)n(C)c(=O)[nH]1,.,20.8*,.,.
Cc1cccc(C)c1OCC(=O)NN=Cc1cc2c(cc1[N+](=O)[O-])OCO2,.,2.7,.,.
Cc1ccc2[nH]c(=O)c(-c3nc4cc(C)ccn4c3NCc3ccco3)cc2c1,7.1,4.0,4.6,21.1
COC(=O)C1=C(C)N(Cc2ccccc2)C(=NCC2CC2)N[C@H]1c1ccccc1,37.7,1.9,30.5,30.4
CC(=NNc1cccc([N+](=O)[O-])c1)c1cc(F)ccc1O,.,6.9,.,.
CCCC(C(=O)NC(C)(C)C)N(Cc1ccc(F)cc1)C(=O)c1snc(C(N)=O)c1N (stereo not drawn),-107.9,-36.0,32.8,-6.8
Cc1cc(N2CCN(C)CC2)ccc1NC(=O)c1ccc(-c2ccc(Cl)cc2)o1,41.7*,8.1,18.9,24.2
Cc1ccc(CN2CCN(C(=O)CCN3C(=O)c4ccccc4C3=O)CC2)cc1,-4.9,20.2*,7.7,26.3
OCCN1CCN(CC#CCn2c3ccccc3c3ccccc32)CC1,-11.2,22.7*,16.6,5.0
Cc1cccc(C(=O)Oc2ccc(C=NNC(=O)c3ccccc3O)cc2)c1,.,-124.2,.,.
CCN(CC(=O)Nc1ccccc1OC)C(=O)CN1C(=O)NC(C)(c2ccccc2)C1=O (stereo not drawn),49.5*,0.3,14.0,12.5
CN1CCN(c2ccccc2NC(=O)c2ccc(-c3ccc(Cl)c(Cl)c3)o2)CC1,46.0*,-2.1,8.4,25.0
CCC12CN3CCN(CC(C3)C1=NNC(=O)c1ccc(C(C)(C)C)cc1)C2,.,1.2,.,.
CCC[C@@H](CNC)NC[C@H](Cc1ccccc1)NCCCCc1ccccc1,-1.4,-0.3,36.5,17.8
N#C[C@@H]1[C@@H]2C(=O)N(c3ccc4c(c3)OCCO4)C(=O)[C@@H]2C2c3ccccc3C=CN21 (stereo partly drawn),77.6*,.,-23.9,8.8
CCOc1ccc2[nH]c(=O)c(C(c3nnnn3CC3CCCO3)N3CCc4ccccc4C3)cc2c1 (stereo not drawn),26.7,-53.3,-1.6,16.4
CCOc1ccc(C=NNC(=O)COc2ccccc2-c2ccccc2)cc1,.,2.3,.,.
O=C(NN=C/C=C/c1ccco1)c1cnccn1,.,24.6*,.,.
COc1ccc(Cn2c(SCC#N)nc3ccc(N4CCOCC4)cc3c2=O)cc1,12.2,-21.0,-7.8,70.5*
COc1ccc(-c2c[n+]3c4n2CCCCC4=C(c2ccc(Br)cc2)C3)cc1,.,i,.,49.2*
COc1ccc(OC)c(C(O)=CC(=O)C(=O)Nc2ccccc2OC)c1,.,6.0,.,.
CC(=O)[C@@H]1[C@@H]2C(=O)N(C3CCCCC3)C(=O)[C@@H]2C2c3ccccc3C=CN21 (stereo partly drawn),84.1*,.,-1.4,-21.9
O=C(CSc1ccsc1[N+](=O)[O-])N1CCN(c2ccccc2)CC1,6.6,5.2,-10.2,40.6

# From PubChem
